FGF22 binding = shifts melting point of recombinant human FGF22; recombinant FGF22 thermal shift, SYPRO orange fluorescence; percent of sucrose octasulfate shift, DMSO zero; activity (Tm shift, normalised), % at 9.99 µM; 340,000 compounds, 1.5% hits; AID 651658;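 active means mean Tm shift, scaled 0 neutral to 100 positive control, at about 1.3% or above, every replicate too, limit read from the data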
MT1-MMP act inh = blocks activation of human MT1-MMP. HT1080 RFP-PRO-GFP cells, GFP/RFP ratio fluorescence, overnight; percent of plate control window, DMSO zero. GFP/RFP ratio change, % at 20 µM. P50281. 360,000 compounds, 0.061% hits;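 active means GFP/RFP ratio change of at least 30% with cell ATP level not reduced by more than half and red fluorescence within 50% of control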
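Assay system – RFP-PRO-GFP reporter HT1080 cells · Compound dosing – single dose of 20 µM compound, 1% DMSO final · Incubation – overnight compound exposure at 37 °C · Measure – GFP/RFP fluorescence ratio · Benchmarks – DMSO wells and RFP-L50D-GFP cells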
ABCB6 inh 2 = blocks the human ABCB6 transporter | Q9NP58 | K562-ABCB6 porphyrin accumulation, flow cytometry, 1 h; hits give low values | fluorescence ratio to DMSO, % at 10 µM | 360,000 compounds, 0.19% hits;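 active means fluorescence ratio to DMSO below 75%, the collection mean minus 3 SD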;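 further: signal is porphyrin accumulated inside mitochondria; 100% equals median channel fluorescence of DMSO control wells; lower ratio means ABCB6 inhibition with less porphyrin fluorescence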
DAGLB inhibitor = diacylglycerol lipase beta (human) inhibition | Q8NCG7 | HEK293T DAGLB membrane lysate, EnzChek fluorogenic substrate | AID 504411 | 340,000 compounds, 0.059% hits | inhibition, % at 5.17 µM; in the data active means inhibition above about 34%;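 further: 0% = enzyme with vehicle and 100% = wells lacking enzyme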
Exocytosis inh = blocks lytic granule exocytosis; TALL-104 LAMP-1 surface exposure, flow cytometry; cells stimulated with thapsigargin and PMA; inhibition, % at 10 µM; 360,000 compounds, 0.66% hits;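 active means inhibition above about 55%, limit read from the data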
VLA-4 inh = inhibition in a human VLA-4 binding assay | VLA-4 expressing cells, ligand binding flow cytometry | inhibition, % (about 7 µM as worked out from the volumes in the protocol) | 330,000 compounds, 0.2% hits | AID 2557; in the data active means inhibition above about 50%
Granule exo CP1 = lytic granule exocytosis inhibition; TALL-104 cells, LAMP-1 externalization, flow cytometry; stimulated with PMA plus thapsigargin; shares compounds with Exocytosis inh; 1,500 compounds, 11% hits; inhibition, % at 10 µM; in the data active means inhibition above about 60%;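 further: 0% = stimulated vehicle wells and 100% = unstimulated wells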
* marks the source's active call; other numbers are inactive results; / = not tested or not shown. Most compounds without a hit are left out; they make up all but 2% or so of the library.

SMILES	FGF22 binding	MT1-MMP act inh	ABCB6 inh 2	DAGLB inhibitor	Exocytosis inh	VLA-4 inh	Granule exo CP1
COc1ccc(N/C=C2\CCc3ccccc3C2=O)cc1	0	-7	102	-4	48	8	/
O=C(CN1CCCCCCC1)NC(=O)NC1CCCCC1	0	7	87	-3	-2	1	/
CCOC(=O)Nc1nc(-c2ccc(F)cc2F)cs1	0	0	101	-8	65*	-4	-14
COc1ccc(CNC(=O)C(c2ccc(C)o2)N(Cc2cccs2)C(=O)Cc2cccs2)cc1 (stereo not given)	/	-14	88	-1	77*	-10	8
COC(=O)c1c(NC(=O)CSc2nnc(CNc3ccc(Cl)cc3)o2)sc(C)c1C	/	-1	101	3	92*	13	-3
COCCNC(=S)N(CCc1c(C)[nH]c2ccc(Cl)cc12)Cc1cccs1	0	-2	91	-2	104*	8	5
O=C(Nc1ccccc1N1CCCC1)C1CCN(C(=O)c2ccc(F)cc2)CC1	/	2	93	-1	2	-1	/
COc1cccc(-c2ccc3n(c2=O)C[C@@H]2[C@@H](CO)[C@H](C(=O)NC4CCC4)N[C@H]32)c1	0	/	/	/	/	/	/
CCCCC[C@H](C)N1C[C@H](COCc2ccccc2)Oc2cc(N3CC[C@@H](N(C)C)C3)ccc2S1(=O)=O	0	-4	95	/	64*	/	42
CCN1CCN(c2cc(C)c3cc(NC(=S)N4CCOCC4)ccc3n2)CC1	0	2	96	-3	2	1	/
C[C@H](CO)N1C[C@H](C)[C@H](CN(C)C(=O)Cc2ccccc2)OCCCC[C@H](C)Oc2ccc(NC(=O)Nc3ccc(C(F)(F)F)cc3)cc2C1=O	0	/	/	/	/	/	/
C[C@@H]1CCCCO[C@H](CN(C)C(=O)Nc2ccccc2)[C@H](C)CN([C@@H](C)CO)C(=O)c2cc(NS(=O)(=O)c3ccc(Cl)cc3)ccc2O1	-1	/	/	/	/	/	/
O=C(O)C1=C[C@H](c2ccccc2)C[C@H](OCCCCO)O1	0	5	98	1	58*	/	-13
Cc1cccc(S(=O)(=O)Nc2ccc(S(=O)(=O)Nc3nccs3)cc2)c1	1	-2	91	2	61*	25	-16
CN1CCN(C(=O)C(=O)c2cn(CC(=O)N3CCOCC3)c3ccccc23)CC1	0	-2	94	2	-4	/	/
O=C(CC1CC1)N1[C@H](CO)[C@H](c2ccccc2)C12CN(S(=O)(=O)c1ccccc1)C2	0	/	/	/	/	/	/
O=c1c2ccccc2sn1-c1ccc(Cl)cc1	0	1	97	2	79*	/	104*
COc1ccc(-c2ccc([C@@H]3[C@H]4CN(C(=O)c5ccc6c(c5)OCO6)CCCCN4[C@H]3CO)cc2)cc1	0	/	/	/	/	/	/
Cc1cc(Nc2cccc(Cl)c2)nc(NCc2ccccc2)n1	0	-1	96	2	70*	0	-9
COc1ccc2[nH]c(=O)c(-c3nnn(-c4ccccc4)n3)cc2c1	0	-1	92	-3	-5	/	/
Cc1ccn2cc(-c3ccc(NC(=O)c4ccco4)cc3)nc2c1	/	7	98	0	85*	20	-4
O=C(Nc1cccc(Cl)c1N1CCCC1)c1ccco1	0	-4	99	-10	74*	13	-14
Cc1cc(C)c(C)c(S(=O)(=O)Nc2cccc(-n3cnnn3)c2)c1C	0	3	99	0	60*	1	-14
COc1ccc(-n2nnnc2S(=O)(=O)CC(=O)N2CCCCC2)cc1	0	2	98	-1	60*	-1	8
CCCNC(=O)[C@H]1[C@H](CO)[C@H]2Cn3c(ccc(/C=C/c4ccccc4)c3=O)[C@@H]1N2C(=O)C1CCC1	0	/	/	/	/	/	/
SMILES	FGF22 binding	MT1-MMP act inh	ABCB6 inh 2	DAGLB inhibitor	Exocytosis inh	VLA-4 inh	Granule exo CP1
COc1ccc(-c2oc3ncnc(NCCCN(C)C)c3c2-c2ccc(OC)cc2)cc1	0	-12	96	-1	69*	16	6
C[C@@H]1CN([C@H](C)CO)C(=O)c2cc(-c3ccc(F)cc3)cnc2O[C@@H]1CN(C)C(=O)NC1CCCC1	0	/	/	/	/	/	/
CCO[C@@H]1OC(C(=O)N2CCN(Cc3ccc4c(c3)OCO4)CC2)=C[C@H](C(C)(C)C)[C@H]1CCCO	-1	/	/	/	/	/	/
COc1ccccc1C(=O)NC(=O)COC(=O)CN1C(=O)NC2(CCCCC2C)C1=O (stereo not given)	0	-1	101	0	2	2	/
COC(=O)C[C@@H]1CC[C@H]2[C@@H](COc3ccc(NC(=O)c4cc(F)cc(F)c4)cc3C(=O)N2C)O1	0	/	/	/	/	/	/
CCN(CC)c1nc2c(c(=O)n(C)c(=O)n2C)n1CCCc1ccccc1	0	1	101	-3	54	8	/
O=C(Cc1ccccc1[N+](=O)[O-])NCc1ccncc1	/	-1	102	3	1	3	/
COc1ccccc1N(CC(=O)Nc1ccc(Cc2ccncc2)cc1)S(=O)(=O)c1ccccc1	0	-4	93	-4	66*	-4	-9
COc1ccc(-n2c(SCC(=O)O)nc3sc4c(c3c2=O)CCC4)cc1	0	-3	100	2	1	4	/
CCNCC(=O)N1c2ccccc2CCc2ccc(NC(=O)OCC)cc21	/	0	95	-3	57*	-47	-14
COc1ccc2nc3cc(Cl)ccc3c(Nc3cc(C(C)C)c(O)cc3C)c2c1	-1	-6	93	15	62*	-1	54
Cc1ccc2nc3c(cc(C(=O)NCCc4ccccc4)c(=N)n3CCCN3CCOCC3)c(=O)n2c1	0	-2	97	-3	80*	-2	-2
CCOC(=O)C1(Cc2ccc(Cl)cc2)CCN(C(=O)c2sc(C)nc2C)CC1	0	-8	96	1	5	0	/
CCOc1ccc(S(=O)(=O)Nc2cccc(C(=O)N3CCN(c4ccccn4)CC3)c2)cc1	0	-1	105	0	56*	/	-3
CCN(Cc1ccc(O)cc1)CC1CCCN(CCc2cccc(F)c2)C1 (stereo not given)	0	6	102	1	67*	-1	-13
O=C(Cc1ccccn1)N[C@@H]1CC[C@H](CC(=O)N2CCCCC2)O[C@H]1CO	0	/	/	/	/	/	/
COc1cccc(CC2(CO)CCCN(Cc3ccc(OC)c(C)c3OC)C2)c1 (stereo not given)	0	-3	95	0	60*	-13	-10
CCC(C(=O)NCCCN(CC)Cc1ccccc1)n1nc(C)c2sc3ccccc3c2c1=O (stereo not given)	0	3	101	-7	58*	3	-5
O=S(=O)(Nc1cc(Sc2ncn[nH]2)c(O)c2ccccc12)c1ccccc1	43*	-54	104	/	101*	/	103*
C[C@@H]1CCCCO[C@H](CN(C)C(=O)CCC(F)(F)F)[C@@H](C)CN([C@H](C)CO)C(=O)c2cc(NS(=O)(=O)c3ccc(F)cc3)ccc2O1	0	/	/	/	/	/	/
